{
  "source": "ChEMBL document CHEMBL1147081",
  "about": "“Structure of the deacetylase LpxC bound to the antibiotic CHIR-090: Time-dependent inhibition and specificity in ligand binding” (Proc Natl Acad Sci U S A, 2007)",
  "key": {"[1]": {"substrate": "C[C@@H](O)[C@H](NC(=O)c1ccc(C#Cc2ccc(CN3CCOCC3)cc2)cc1)C(=O)NO", "experiment": "Activity of Rhizobium leguminosarum LpxC S214G mutant", "how_it_was_run": "(§1)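 Wild-type and site-directed mutant LpxC (E. coli, R. leguminosarum) expressed and purified, then assayed by a previously described method. Substrate was UDP-3-O-(R-3-hydroxymyristoyl)-N-acetylglucosamine, varied for Michaelis–Menten analysis. KM and kcat came from data sets pooling multiple independent experiments.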"}, "[2]": {"substrate": "C[C@@H](O)[C@H](NC(=O)c1ccc(C#Cc2ccc(CN3CCOCC3)cc2)cc1)C(=O)NO", "experiment": "Ratio of Kcat to Km of Rhizobium leguminosarum LpxC S214G mutant", "how_it_was_run": "as §1"}, "[3]": {"substrate": "C[C@@H](O)[C@H](NC(=O)c1ccc(C#Cc2ccc(CN3CCOCC3)cc2)cc1)C(=O)NO", "experiment": "Activity of Rhizobium leguminosarum LpxC W206Q/S214G mutant", "how_it_was_run": "as §1"}, "[4]": {"substrate": "C[C@@H](O)[C@H](NC(=O)c1ccc(C#Cc2ccc(CN3CCOCC3)cc2)cc1)C(=O)NO", "experiment": "Ratio of Kcat to Km of Rhizobium leguminosarum LpxC W206Q/S214G mutant", "how_it_was_run": "as §1"}, "[5]": {"substrate": "C[C@@H](O)[C@H](NC(=O)c1ccc(C#Cc2ccc(CN3CCOCC3)cc2)cc1)C(=O)NO", "experiment": "Ratio of Kcat to Km for Escherichia coli LpxC", "how_it_was_run": "as §1"}, "[6]": {"substrate": "C[C@@H](O)[C@H](NC(=O)c1ccc(C#Cc2ccc(CN3CCOCC3)cc2)cc1)C(=O)NO", "experiment": "Activity of Escherichia coli LpxC", "how_it_was_run": "as §1"}, "[7]": {"substrate": "C[C@@H](O)[C@H](NC(=O)c1ccc(C#Cc2ccc(CN3CCOCC3)cc2)cc1)C(=O)NO", "experiment": "Activity of Escherichia coli LpxC Q202W/G210S mutant", "how_it_was_run": "as §1"}, "[8]": {"substrate": "C[C@@H](O)[C@H](NC(=O)c1ccc(C#Cc2ccc(CN3CCOCC3)cc2)cc1)C(=O)NO", "experiment": "Ratio of Kcat to Km of Escherichia coli LpxC Q202W/G210S mutant", "how_it_was_run": "as §1"}},
  "data": [
    {"protein": "UDP-3-O-acyl-N-acetylglucosamine deacetylase (Rhizobium leguminosarum bv. trifolii (strain WSM1325)), C6ARS9 S214G (protein) MAIGLLGFQTTVSRPVTLSGTGVHSGAEVSITLNPAESDTGVVFQRLHDNGDITELKAVSSQVGNTDLCTVLGFSPAHSVATIEHVMAAVYALGLDNVVIEVQGSEMPIMDGSSLPFVEAIEQVGLVSLGVKRRYIRITKPVRIEHGGSWSEFRPYDGTRFEVEIDFECPLIGRQKWAGDMTPAVFKAELSRARTFGFMRDVERLWASGHALGGSLENSVVISDDNTVINVEGLRYAKDEFVRHKTLDAVGDLSLAGVQFIGCYRSYRGGHKMNANALKALLADSSAYEVVETSTPRQRVAARELIAVSASEFAPWSA", "values": [
      {"measurement": "Km", "setting": "[1]", "result": 3.9, "unit": "µM"},
      {"measurement": "kcat", "setting": "[1]", "result": 0.12, "unit": "s⁻¹"},
      {"measurement": "kcat/Km", "setting": "[2]", "result": "3.1 10^4/M/s"}
    ]},
    {"protein": "UDP-3-O-acyl-N-acetylglucosamine deacetylase (Rhizobium leguminosarum bv. trifolii (strain WSM1325)), C6ARS9 W206Q,S214G (protein) MAIGLLGFQTTVSRPVTLSGTGVHSGAEVSITLNPAESDTGVVFQRLHDNGDITELKAVSSQVGNTDLCTVLGFSPAHSVATIEHVMAAVYALGLDNVVIEVQGSEMPIMDGSSLPFVEAIEQVGLVSLGVKRRYIRITKPVRIEHGGSWSEFRPYDGTRFEVEIDFECPLIGRQKWAGDMTPAVFKAELSRARTFGFMRDVERLQASGHALGGSLENSVVISDDNTVINVEGLRYAKDEFVRHKTLDAVGDLSLAGVQFIGCYRSYRGGHKMNANALKALLADSSAYEVVETSTPRQRVAARELIAVSASEFAPWSA", "values": [
      {"measurement": "Km", "setting": "[3]", "result": 10, "unit": "µM"},
      {"measurement": "kcat", "setting": "[3]", "result": 0.14, "unit": "s⁻¹"},
      {"measurement": "kcat/Km", "setting": "[4]", "result": "1.4 10^4/M/s"}
    ]},
    {"protein": "UDP-3-O-acyl-N-acetylglucosamine deacetylase (Escherichia coli K-12), P0A725 (protein) MIKQRTLKRIVQATGVGLHTGKKVTLTLRPAPANTGVIYRRTDLNPPVDFPADAKSVRDTMLCTCLVNEHDVRISTVEHLNAALAGLGIDNIVIEVNAPEIPIMDGSAAPFVYLLLDAGIDELNCAKKFVRIKETVRVEDGDKWAEFKPYNGFSLDFTIDFNHPAIDSSNQRYAMNFSADAFMRQISRARTFGFMRDIEYLQSRGLCLGGSFDCAIVVDDYRVLNEDGLRFEDEFVRHKMLDAIGDLFMCGHNIIGAFTAYKSGHALNNKLLQAVLAKQEAWEYVTFQDDAELPLAFKAPSAVLA", "values": [
      {"measurement": "kcat/Km", "setting": "[5]", "result": "1.1 10^6/M/s"},
      {"measurement": "Km", "setting": "[6]", "result": 4, "unit": "µM"},
      {"measurement": "kcat", "setting": "[6]", "result": 4.2, "unit": "s⁻¹"}
    ]},
    {"protein": "UDP-3-O-acyl-N-acetylglucosamine deacetylase (Escherichia coli K-12), P0A725 Q202W,G210S (protein) MIKQRTLKRIVQATGVGLHTGKKVTLTLRPAPANTGVIYRRTDLNPPVDFPADAKSVRDTMLCTCLVNEHDVRISTVEHLNAALAGLGIDNIVIEVNAPEIPIMDGSAAPFVYLLLDAGIDELNCAKKFVRIKETVRVEDGDKWAEFKPYNGFSLDFTIDFNHPAIDSSNQRYAMNFSADAFMRQISRARTFGFMRDIEYLWSRGLCLGSSFDCAIVVDDYRVLNEDGLRFEDEFVRHKMLDAIGDLFMCGHNIIGAFTAYKSGHALNNKLLQAVLAKQEAWEYVTFQDDAELPLAFKAPSAVLA", "values": [
      {"measurement": "Km", "setting": "[7]", "result": 11, "unit": "µM"},
      {"measurement": "kcat", "setting": "[7]", "result": 1.6, "unit": "s⁻¹"},
      {"measurement": "kcat/Km", "setting": "[8]", "result": "1.5 10^6/M/s"}
    ]}
  ]
}
